Tests used:
[1] = tested on: Mus musculus; test: Increase in HDL-cholesterol in hemizygous human CETP transgenic mouse at 1 mg/kg, po dosed for 5 consecutive days; format: functional
How it was run: (§1)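 Male hemizygous hCETP or hCETP/hApoB100 transgenic mice, 26−30 weeks, chow-fed. Compound suspended in 0.5% aqueous hydroxyethylcellulose, oral gavage each morning for 5 or 14 days. EDTA blood taken 7 h post-dose (fed for 5-day, after 4 h fast for 14-day) from vena facialis under isoflurane. HDL/LDL cholesterol measured on Cobas Integra 400 Plus. Mean ± SEM, one-way ANOVA with Bonferroni.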

[2] = tested on: Cynomolgus monkey; test: Effect on electrocardiogram parameters in cynomolgus monkey assessed as changes in QT-interval up to 100 mg/kg by telemetry; format: ADME, organism-based, Macaca fascicularis; parameters: dose 100 mg/kg; settings: in vivo
How it was run: (§2)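 Acute telemetry study in conscious cynomolgus monkeys at doses up to 100 mg/kg. Blood pressure, left ventricular pressure, contractility, heart rate and ECG (PR, QRS, QT) recorded. Exposure followed as Cmax and MRT.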

[3] = tested on: Mus musculus; test: Reduction in plasma LDL-cholesterol in human CETP/human ApoB-100 transgenic mouse at 1 mg/kg, po dosed for 14 consecutive days; format: functional; how it was run: as §1
[4] = tested on: Mus musculus; test: Increase in HDL-cholesterol in human CETP/human ApoB-100 transgenic mouse at 3 mg/kg, po dosed for 14 consecutive days; format: functional; how it was run: as §1
[5] = tested on: Mus musculus; test: Increase in HDL-cholesterol in human CETP/human ApoB-100 transgenic mouse at 10 mg/kg, po dosed for 14 consecutive days; format: functional; how it was run: as §1
[6] = Drug concentration in adipose fat tissue of hemizygous human CETP transgenic mouse at 3 mg/kg, po dosed for 5 consecutive days measured on day 3 after cessation of drug treatment; format: ADME, organism-based; parameters: dose 3 mg/kg, route oral; settings: in vivo
How it was run: (§3)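 Male hCETP transgenic mice given oral doses for 5 days in 0.5% hydroxyethylcellulose. Tissues and plasma collected at day 3 and day 21 after the last dose. Fat diluted 6:1 with acetonitrile and homogenized. Analysis by LC/MS/MS on a C18 column with QCs at 4.0−1000 nM, accepted within 30% of target.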

[7] = tested on: Cynomolgus monkey; test: Effect on blood pressure in cynomolgus monkey up to 100 mg/kg by telemetry; format: ADME, organism-based, Macaca fascicularis; parameters: dose 100 mg/kg; settings: in vivo; how it was run: as §2
[8] = tested on: NCI-H295R; test: Effect on aldosterone secretion in human NCI-H295R cells up to 10 uM; format: ADME, cell-based
[9] = tested on: Mus musculus; test: Increase in HDL-cholesterol in human CETP/human ApoB-100 transgenic mouse at 1 mg/kg, po dosed for 14 consecutive days; format: functional; how it was run: as §1
[10] = tested on: Cynomolgus monkey; test: Effect on myocardial contractility in cynomolgus monkey up to 100 mg/kg by telemetry; format: ADME, organism-based, Macaca fascicularis, Myocardium; parameters: dose 100 mg/kg; settings: in vivo; how it was run: as §2
[11] = tested on: Mus musculus; test: Increase in HDL-cholesterol in hemizygous human CETP transgenic mouse at 10 mg/kg, po dosed for 5 consecutive days; format: functional; how it was run: as §1
[12] = tested on: Mus musculus; test: Reduction in plasma LDL-cholesterol in human CETP/human ApoB-100 transgenic mouse at 3 mg/kg, po dosed for 14 consecutive days; format: functional
How it was run: (§4)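 Hemizygous male human CETP/human apoB100 transgenic mice (B6.SJL-Tg(APOA-CETP)1Dsg Tg(APOB)1102Sgy N10), aged 26–30 weeks and chow-fed, received oral gavage each morning for 14 consecutive days. Compound was suspended in 0.5% aqueous hydroxyethylcellulose. EDTA blood was taken from the facial vein under isoflurane 7 h post-dose after a 4 h fast. Plasma LDL-cholesterol fraction was measured on an automated analyzer. Data are mean ± SEM.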

[13] = tested on: Cynomolgus monkey; test: Effect on electrocardiogram parameters in cynomolgus monkey assessed as changes in QRS-complex up to 100 mg/kg by telemetry; format: ADME, organism-based, Macaca fascicularis; parameters: dose 100 mg/kg; settings: in vivo; how it was run: as §2
[14] = tested on: Mus musculus; test: Increase in HDL-cholesterol in hemizygous human CETP transgenic mouse dosed for 5 consecutive days via oral gavage; format: functional, organism-based; how it was run: as §1
[15] = tested on: Mus musculus; test: Increase in HDL-cholesterol in hemizygous human CETP transgenic mouse at 3 mg/kg, po dosed for 5 consecutive days; format: functional; how it was run: as §1
[16] = tested on: Plasma; test: Drug concentration in plasma of hemizygous human CETP transgenic mouse at 3 mg/kg, po dosed for 5 consecutive days measured on day 3 after cessation of drug treatment; format: ADME, organism-based; parameters: dose 3 mg/kg, route oral; settings: in vivo; how it was run: as §3
[17] = Drug concentration in adipose fat tissue of hemizygous human CETP transgenic mouse at 3 mg/kg, po dosed for 5 consecutive days measured on day 21 after cessation of drug treatment; format: ADME, organism-based; parameters: dose 3 mg/kg, route oral; settings: read-out: Drug uptake; how it was run: as §3
[18] = molecular target: T1, Cholesteryl ester transfer protein (Homo sapiens, UniProt P11597); test: Inhibition of human recombinant CETP in presence of 88% human plasma by fluorescence transfer assay
T1 sequence (P11597 whole entry): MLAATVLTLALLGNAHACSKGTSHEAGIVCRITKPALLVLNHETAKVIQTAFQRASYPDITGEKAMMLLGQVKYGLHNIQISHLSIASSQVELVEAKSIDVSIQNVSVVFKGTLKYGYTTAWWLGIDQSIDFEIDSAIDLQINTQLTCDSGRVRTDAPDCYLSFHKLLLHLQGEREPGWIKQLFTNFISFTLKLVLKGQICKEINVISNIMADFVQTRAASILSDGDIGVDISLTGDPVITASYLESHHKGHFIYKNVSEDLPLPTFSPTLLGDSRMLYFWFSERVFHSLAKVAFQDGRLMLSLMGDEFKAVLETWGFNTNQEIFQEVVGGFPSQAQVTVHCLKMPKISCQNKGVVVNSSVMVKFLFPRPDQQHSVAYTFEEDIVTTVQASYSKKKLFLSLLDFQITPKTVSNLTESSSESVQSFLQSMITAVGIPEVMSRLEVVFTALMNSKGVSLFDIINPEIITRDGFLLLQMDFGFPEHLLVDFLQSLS
How it was run: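 Fluorescent neutral-lipid transfer from donor to acceptor particles by human recombinant CETP, with the test compound added in DMSO. Incubation 3 h at 37 °C. CE transfer is read as the fluorescence change at 485/535 nm. IC50 comes from a four-parameter logistic fit with variable slope. For this line the reaction contains 88% human plasma.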

[19] = Cmax in cynomolgus monkey up to 100 mg/kg; format: ADME, organism-based, Macaca fascicularis; parameters: dose 100 mg/kg; settings: in vivo; how it was run: as §2
[20] = tested on: Mus musculus; test: Inhibition of plasma CETP activity in hemizygous human CETP transgenic mouse dosed for 5 or 14 consecutive days via oral gavage; format: functional, organism-based
[21] = Drug concentration in muscle of hemizygous human CETP transgenic mouse at 3 mg/kg, po dosed for 5 consecutive days measured on day 21 after cessation of drug treatment; format: ADME, organism-based, Muscle tissue; parameters: dose 3 mg/kg, route oral; settings: read-out: Drug uptake; how it was run: as §3
[22] = tested on: Liver; test: Drug concentration in liver of hemizygous human CETP transgenic mouse at 3 mg/kg, po dosed for 5 consecutive days measured on day 3 after cessation of drug treatment; format: ADME, organism-based; parameters: dose 3 mg/kg, route oral; settings: in vivo; how it was run: as §3
[23] = tested on: Mus musculus; test: Reduction in LDL-cholesterol in hemizygous human CETP/human apoB100 transgenic mouse dosed for 14 consecutive days via oral gavage
[24] = tested on: Mus musculus; test: Reduction in plasma LDL-cholesterol in human CETP/human ApoB-100 transgenic mouse at 10 mg/kg, po dosed for 14 consecutive days; format: functional; how it was run: as §4
[25] = tested on: Plasma; test: Plasma concentration in hemizygous human CETP transgenic mouse at 10 mg/kg, po dosed for 5 consecutive days measured on day 5 and day 7 post dose; format: ADME, organism-based; parameters: dose 10 mg/kg, route oral; settings: in vivo
[26] = tested on: Kidney; test: Drug concentration in kidney of hemizygous human CETP transgenic mouse at 3 mg/kg, po dosed for 5 consecutive days measured on day 3 after cessation of drug treatment; format: ADME, organism-based; parameters: dose 3 mg/kg, route oral; settings: in vivo; how it was run: as §3
[27] = tested on: Plasma; test: Plasma concentration in hemizygous human CETP transgenic mouse at 1 mg/kg, po dosed for 5 consecutive days measured on day 5 and day 7 post dose; format: ADME, organism-based; parameters: dose 1 mg/kg, route oral; settings: in vivo
[28] = Drug concentration in liver of hemizygous human CETP transgenic mouse at 3 mg/kg, po dosed for 5 consecutive days measured on day 21 after cessation of drug treatment; format: ADME, organism-based; parameters: dose 3 mg/kg, route oral; settings: read-out: Drug uptake; how it was run: as §3
[29] = Drug concentration in testes of hemizygous human CETP transgenic mouse at 3 mg/kg, po dosed for 5 consecutive days measured on day 21 after cessation of drug treatment; format: ADME, organism-based, Testis; parameters: dose 3 mg/kg, route oral; settings: male, read-out: Drug uptake; how it was run: as §3
[30] = Mean residence time in cynomolgus monkey up to 100 mg/kg; format: ADME, organism-based, Macaca fascicularis; parameters: dose 100 mg/kg; settings: in vivo; how it was run: as §2
[31] = Clearance in C57BL/6J mouse at 1 umol/kg, iv; format: ADME, organism-based; settings: in vivo
[32] = AUC (0 to 24 hrs) in C57BL/6J mouse at 10 umol/kg, po; format: ADME, organism-based; parameters: time < 24 hr, dose 10 umol/kg, route oral; settings: plasma
[33] = Volume of distribution at steady state in C57BL/6J mouse at 1 umol/kg, iv; format: ADME, organism-based; settings: in vivo, read-out: Vdss
[34] = tested on: Cynomolgus monkey; test: Effect on electrocardiogram parameters in cynomolgus monkey assessed as changes in PR-interval up to 100 mg/kg by telemetry; format: ADME, organism-based, Macaca fascicularis; parameters: dose 100 mg/kg; settings: in vivo; how it was run: as §2
[35] = Drug concentration in testes of hemizygous human CETP transgenic mouse at 3 mg/kg, po dosed for 5 consecutive days measured on day 3 after cessation of drug treatment; format: ADME, organism-based, Testis; parameters: dose 3 mg/kg, route oral; settings: in vivo; how it was run: as §3
[36] = tested on: Mus musculus; test: Increase in HDL-cholesterol in hemizygous human CETP transgenic mouse dosed for 14 consecutive days via oral gavage; format: functional, organism-based; how it was run: as §1
[37] = tested on: Cynomolgus monkey; test: Effect on left ventricular pressure in cynomolgus monkey up to 100 mg/kg by telemetry; format: ADME, organism-based, Macaca fascicularis, Heart left ventricle; parameters: dose 100 mg/kg; settings: in vivo; how it was run: as §2
[38] = tested on: Muscle tissue; test: Drug concentration in muscle of hemizygous human CETP transgenic mouse at 3 mg/kg, po dosed for 5 consecutive days measured on day 3 after cessation of drug treatment; format: ADME, organism-based; parameters: dose 3 mg/kg, route oral; settings: in vivo; how it was run: as §3
[39] = tested on: Cynomolgus monkey; test: Effect on heart rate in cynomolgus monkey up to 100 mg/kg by telemetry; format: ADME, organism-based, Macaca fascicularis; parameters: dose 100 mg/kg; settings: in vivo; how it was run: as §2
[40] = Drug concentration in kidney of hemizygous human CETP transgenic mouse at 3 mg/kg, po dosed for 5 consecutive days measured on day 21 after cessation of drug treatment; format: ADME, organism-based; parameters: dose 3 mg/kg, route oral; settings: read-out: Drug uptake; how it was run: as §3
[41] = Mean residence time in C57BL/6J mouse at 1 umol/kg, iv; format: ADME, organism-based; settings: in vivo
[42] = Drug concentration in plasma of hemizygous human CETP transgenic mouse at 3 mg/kg, po dosed for 5 consecutive days measured on day 21 after cessation of drug treatment; format: ADME, organism-based; parameters: dose 3 mg/kg, route oral; how it was run: as §3
[43] = tested on: Plasma; test: Plasma concentration in hemizygous human CETP transgenic mouse at 3 mg/kg, po dosed for 5 consecutive days measured on day 5 and day 7 post dose; format: ADME, organism-based; parameters: dose 3 mg/kg, route oral; settings: in vivo

Compound: CC(C)c1nc2c(c3c1[C@@H](c1ccc(C(F)(F)F)cc1)OC31CCOCC1)[C@@H](O)CC(C)(C)C2
- Activity [1]: 55.6%
- Activity [2]: Non-toxic
- inhibition in vivo at 1 mg/kg [3]: 26.2%
- Activity [4]: 32.3%
- Activity [5]: 37.2%
- Drug uptake [6]: Active
- Activity [7]: Non-toxic
- Activity [8]: Non-toxic
- Activity [9]: 23.5%
- Activity [10]: Non-toxic
- Activity [11]: 37.4%
- inhibition in vivo at 3 mg/kg [12]: 49%
- Activity [13]: Non-toxic
- Activity [14]: Dose-dependent effect
- Activity [15]: 74.4%
- Drug uptake [16]: Active
- concentration at 21 days after cessation of treatment [17]: < 30 nM
- IC50 [18]: 151 nM
- Cmax [19]: > 10000 nM
- inhibition [20]: Dose-dependent effect
- concentration at 21 days after cessation of treatment [21]: < 30 nM
- Drug uptake [22]: Active
- Activity [23]: Dose-dependent effect
- inhibition in vivo at 10 mg/kg [24]: 60%
- concentration [25]: 671 nM
- Drug uptake [26]: Active
- concentration [27]: 96 nM
- concentration at 21 days after cessation of treatment [28]: < 30 nM
- concentration at 21 days after cessation of treatment [29]: < 30 nM
- MRT [30]: > 20 h
- clearance [31]: 16 mL/min/kg
- AUC(0-t) at 24 h [32]: 4.9 µM·h
- Vd [33]: 5.9 L/kg
- Activity [34]: Non-toxic
- Drug uptake [35]: Active
- Activity [36]: Dose-dependent effect
- Activity [37]: Non-toxic
- Drug uptake [38]: Active
- Activity [39]: Non-toxic
- concentration at 21 days after cessation of treatment [40]: < 30 nM
- MRT [41]: 6.1 h
- concentration at 21 days after cessation of treatment [42]: < 30 nM
- concentration [43]: 206 nM
